Measurements from paper PMC3737387 (Nuclear medicine and biology, 2013).
Where “and” joins values, the source holds several entries; their conditions need not be identical. Identical values can stand only once.

Columns and labels:
[1] = test system: FAAH; settings: Phase II crossover study, pain associated with osteoarthritis; cited from earlier work
[2] = test system: FAAH; settings: URB597 2 mg/kg ip; cited from earlier work
[3] = test system: FAAH; settings: rodents; cited from earlier work
[4] = test system: FAAH; settings: previously reported; cited from earlier work
[5] = Ex vivo biodistribution of [^11C]PF-04457845 in conscious rat brain and plasma; settings: for Ex vivo biodistribution, Cerebellum / Ex vivo biodistribution, Cortex / Ex vivo biodistribution, Hypothalamus / Ex vivo biodistribution, Plasma / Ex vivo biodistribution, Rest of Brain: n = 4
[6] = target: T1, FAAH (Rattus norvegicus, UniProt P97612); test: Pharmacological blocking of [^11C]PF-04457845 uptake in rat brain; format: in vivo; settings: control vs URB597 (2 mg/kg ip) pretreated group; 40 min post injection
T1 sequence (P97612 1-579): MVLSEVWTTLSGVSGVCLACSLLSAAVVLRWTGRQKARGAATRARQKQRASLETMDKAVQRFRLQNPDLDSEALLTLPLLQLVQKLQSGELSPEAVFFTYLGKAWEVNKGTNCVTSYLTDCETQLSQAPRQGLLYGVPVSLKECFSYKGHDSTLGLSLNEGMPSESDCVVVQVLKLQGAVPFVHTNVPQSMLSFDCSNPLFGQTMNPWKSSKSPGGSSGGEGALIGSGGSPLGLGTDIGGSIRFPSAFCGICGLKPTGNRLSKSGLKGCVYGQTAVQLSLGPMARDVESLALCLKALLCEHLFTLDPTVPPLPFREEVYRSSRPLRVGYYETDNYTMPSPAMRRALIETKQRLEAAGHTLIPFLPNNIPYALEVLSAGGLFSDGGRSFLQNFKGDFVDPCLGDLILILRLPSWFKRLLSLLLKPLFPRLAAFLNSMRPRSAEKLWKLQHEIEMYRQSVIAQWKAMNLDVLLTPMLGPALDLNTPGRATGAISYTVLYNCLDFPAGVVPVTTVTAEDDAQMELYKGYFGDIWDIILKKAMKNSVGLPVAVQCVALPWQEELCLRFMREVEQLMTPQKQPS

[7] = HPLC analysis of plasma metabolites; format: in vivo; settings: rat
Outline: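 Heparinized rat trunk blood is centrifuged, and the plasma is acidified with 20% (v/v) of 50% aqueous acetic acid. It is loaded onto an HLB capture column, eluted with 1% acetonitrile (2 mL/min, 4 min), then backflushed with 60% acetonitrile/water + 0.1 N ammonium formate (pH 4) onto C18. Detection is by coincidence-mode radio-flow. Eluent switches to 100% ethanol after the parent to detect lipophilic metabolites. Peaks are decay-corrected and integrated.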

[8] = target: T1, FAAH; test: Irreversible binding of [^11C]PF-04457845 to FAAH in the rat brain; format: in vivo
[9] = test system: FAAH; settings: rodents, cited from earlier work

O=C(Nc1cccnn1)N1CCC(=Cc2cccc(Oc3ccc(C(F)(F)F)cn3)c2)CC1 [PF-04457845]
analgesic effect [1]: did not induce an analgesic effect | endocannabinoid levels in blood [1]: modulate endocannabinoid levels in blood

NC(=O)c1cccc(-c2cccc(OC(=O)NC3CCCCC3)c2)c1 [URB597, 3′-carbamoyl-[1,1′-biphenyl]-3-yl-cyclohexylcarbamate]
FAAH enzyme inactivated in rodent brains [2]: > 90% and 90%

COc1ccc(NC(=O)Oc2ccc[11c](-c3ccccc3)c2)cc1 [[^11C]1,1′-biphenyl-3-yl-(4-methoxyphenyl)carbamate]
brain uptake [3]: low brain uptake | specific binding [3]: no detectable specific binding

O=[11C](NC1CCCCC1)Oc1ccc(O)c(-c2ccccc2)c1 [[^11C]CURB, [^11C-carbonyl]-6-hydroxy-[1,1′-biphenyl]-3-yl-cyclohexylcarbamate]
level of specific binding [4]: 80%

O=C(Nc1cccnn1)N1CCC(=Cc2cccc(Oc3ccc(C(F)(F)F)cn3)c2)CC1 [[^11C]PF-04457845]
brain uptake ([5]; conscious rats, tail-vein injection, across regions and time points): 1.2 to 4.4 SUV | Ex vivo biodistribution, Cerebellum ([5]; rat, 2 min post iv injection): 1.87 ± 0.05 SUV | Ex vivo biodistribution, Cortex ([5]; rat, 2 min post iv injection): 2.22 ± 0.06 SUV | Ex vivo biodistribution, Hypothalamus ([5]; rat, 2 min post iv injection): 1.29 ± 0.05 SUV | Ex vivo biodistribution, Plasma ([5]; rat, 2 min post iv injection): 1.03 ± 0.19 SUV | Ex vivo biodistribution, Rest of Brain ([5]; rat, 2 min post iv injection): 1.51 ± 0.08 SUV | Ex vivo biodistribution, Cerebellum ([5]; rat, 15 min post iv injection): 3.17 ± 0.10 SUV | Ex vivo biodistribution, Cortex ([5]; rat, 15 min post iv injection): 3.64 ± 0.24 SUV | Ex vivo biodistribution, Hypothalamus ([5]; rat, 15 min post iv injection): 1.96 ± 0.10 SUV | Ex vivo biodistribution, Plasma ([5]; rat, 15 min post iv injection): 0.33 ± 0.04 SUV | Ex vivo biodistribution, Rest of Brain ([5]; rat, 15 min post iv injection): 2.44 ± 0.07 SUV | Ex vivo biodistribution, Cerebellum ([5]; rat, 40 min post iv injection): 3.56 ± 0.10 SUV | Ex vivo biodistribution, Cortex ([5]; rat, 40 min post iv injection): 4.11 ± 0.30 SUV | Ex vivo biodistribution, Hypothalamus ([5]; rat, 40 min post iv injection): 2.18 ± 0.20 SUV | Ex vivo biodistribution, Plasma ([5]; rat, 40 min post iv injection): 0.12 ± 0.01 SUV | Ex vivo biodistribution, Rest of Brain ([5]; rat, 40 min post iv injection): 2.77 ± 0.24 SUV | Ex vivo biodistribution, Cerebellum ([5]; rat, 60 min post iv injection): 3.42 ± 0.34 SUV | Ex vivo biodistribution, Cortex ([5]; rat, 60 min post iv injection): 3.92 ± 0.37 SUV | Ex vivo biodistribution, Hypothalamus ([5]; rat, 60 min post iv injection): 2.10 ±0.31 SUV | Ex vivo biodistribution, Plasma ([5]; rat, 60 min post iv injection): 0.09 ± 0.03 SUV | Ex vivo biodistribution, Rest of Brain ([5]; rat, 60 min post iv injection): 2.59 ± 0.19 SUV | time at which brain uptake reaches a plateau ([5]; rat, post injection): 40 min | specific to non-specific binding ratio, cerebellum [6]: 3.4 | specific to non-specific binding ratio, cortex [6]: 4.2 | specific to non-specific binding ratio, hypothalamus [6]: 2.5 | parent radiotracer remaining in plasma ([7]; 15 min post injection): 82% | parent radiotracer remaining in plasma ([7]; 40 min post injection): 73% | parent radiotracer remaining in plasma ([7]; 60 min post injection): 66% | lipophilic metabolite, share of total radioactivity present in plasma ([7]; later time-points): 3 – 3.5% | SBR (specific to non-specific binding ratio) to FAAH from extraction studies ([8]; rat whole brain, ([95/5]-1)): > 18 | radioactivity irreversibly bound to brain tissue ([8]; rat, 2 min post injection): 84% | extractable brain radioactivity ([8]; rat, 40 min post injection): 2% | radioactivity in whole brain that is FAAH-bound ([8]; rat, 40 min post injection): > 95% | radioactivity irreversibly bound to brain tissue ([8]; rat, 40 min post injection): 98% | radioactivity bound to brain parenchyma ([8]; rat, after ip pre-treatment with URB597 (2 mg/kg)): 5%

O=C(Nc1cccnn1)N1CCC(=Cc2cccc(Oc3ccc(OCC[18F])cn3)c2)CC1 [[^18F]PF-9811, 4-(3-((5-(2-[^18F]fluoroethoxy)pyridine-2-yl)oxy)benzylidene)-N-(pyridazin-3-yl)piperidine-1-carboxamide]
brain uptake in the cortex ([9]; 90 min): 0.8 SUV | specific to non-specific binding ratios [9]: 2.3 – 2.6
